# Only some compounds are listed: those with a hit (about 10% of all), similar ones and a draw of the others.
# Diaphorase act = counter-screen for diaphorase-based assays: diaphorase activators and chemical reducers | Diaphorase/resazurin coupled assay, resorufin fluorescence, 16 min; active compounds read high; 1 = vehicle wells, 0 = NADH-free wells | hit rate 0.005% among 190,000 | activation factor at 20 µM;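 active = diaphorase activity raised at least twofold by the compound at 20 µM; inactive = activation factor below 2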
#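 Assay system: bacterial diaphorase enzyme (C. kluyveri) / Input: enzyme 0.07 U/mL final / Medium: 50 mM HEPES pH 7.4 with 4.542 mM MgCl2, 0.005% Tween 20 / Doses: single compound dose of 20 µM, 1% DMSO final / Incubation: 16 min enzyme reaction, ambient temperature / Signal: fluorescence, excitation 544 nm and emission 590 nm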
# WT yeast gro inh = growth inhibition of WT yeast, mitochondrial fusion screen | mitochondrial fusion phenotypic screen, WT strain | inhibition, % at 10 µM | hit rate 2.1% among 190,000; in the data active = inhibition above about 58%; tested in S. cerevisiae
# Lmaj promast = inhibitors of Leishmania major promastigote growth; Leishmania major promastigotes, resazurin fluorescence viability; inhibition, % at 10 µM; hit rate 9% among 200,000; in the data active = inhibition above about 50%;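 also: promastigotes grown with compound for 44 hours at 28 °C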
# PMI act = phosphomannose isomerase (human) activation | P34949 | activation factor at 20 µM | purified human PMI, coupled resazurin fluorescence, 20 min; active compounds read high; 1 = vehicle control, 0 substrate-free wells | hit rate 0.005% among 190,000;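 active = activation factor of 2 or more at 20 µM, relative to plate controls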
# Target sequence (P34949 whole entry, looked up): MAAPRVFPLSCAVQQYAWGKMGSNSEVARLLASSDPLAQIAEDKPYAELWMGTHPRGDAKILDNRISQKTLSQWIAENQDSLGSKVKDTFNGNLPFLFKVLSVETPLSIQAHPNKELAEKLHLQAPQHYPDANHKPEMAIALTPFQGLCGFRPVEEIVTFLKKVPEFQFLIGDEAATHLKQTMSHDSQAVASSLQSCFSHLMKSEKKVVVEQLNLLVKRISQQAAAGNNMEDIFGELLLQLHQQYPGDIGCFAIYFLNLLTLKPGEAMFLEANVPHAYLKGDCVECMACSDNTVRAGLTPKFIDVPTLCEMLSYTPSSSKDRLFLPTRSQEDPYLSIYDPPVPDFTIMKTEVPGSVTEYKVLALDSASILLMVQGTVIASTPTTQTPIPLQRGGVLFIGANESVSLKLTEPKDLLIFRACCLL
# PMI act satM6P = increases human PMI activity with near-saturating mannose 6-phosphate. coupled PMI enzyme assay, resazurin fluorescence, 20 min; active compounds read high; 1 = untreated enzyme, 0 = substrate-free blank. activation factor at 20 µM. P34949. hit rate 0.34% among 190,000;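 active = activation factor of 2 or more at 20 µM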
#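 Technique: Diaphorase-driven resazurin-to-resorufin fluorescence, excitation 544, emission 590 nm | Assay system: Human PMI in coupled enzyme assay | Times: Enzyme reaction with compound 20 min at room temperature | Medium: HEPES-buffered pH 7.4 with magnesium and detergent | Reagent: Mannose-6-phosphate 1.0 mM (near-saturating) plus 0.22 mM NADP+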
# The depositor's hits bear a star; · = not tested or not shown.
SMILES,Diaphorase act,WT yeast gro inh,Lmaj promast,PMI act,PMI act satM6P
Cc1cc(N2CCCC2)nc(N2C3CCC2CC(O)(c2ccc(F)cc2)C3)n1 (centres undefined),0.9,7,27,1,0.9
Cc1ccc(NC(=O)c2cccc(OCc3c(C)noc3C)c2)cc1S(=O)(=O)Nc1ccccc1Cl,0.8,5,83*,0.9,0.9
COc1ccccc1/C=C\C=N\n1c(-c2ccc(Cl)cc2)n[nH]c1=S,0.9,26,-3,0.9,0.9
CCN(CCNCC(O)COCc1ccc(Cl)cc1)c1cccc(C)c1 (centres undefined),0.9,62*,25,1,1
O=C1CC(SCc2nc3ccccc3[nH]2)C(=O)N1c1cccc(F)c1 (centres undefined),0.9,76*,-7,0.9,0.9
C=CCN1C(=O)CSC1=Nc1ccc(O)cc1,1,-23,2,1,1.1
Cc1ccccc1-n1c(SCC(=O)N/N=C/c2sccc2C)nc2ccccc2c1=O,0.8,6,86*,1,1
CCOCCCNC(=O)c1ccc(N2CCCC2)c(NS(=O)(=O)c2ccc(C)cc2)c1,0.9,-12,8,1.5,1.5
Cc1nc2ccc(NS(=O)(=O)c3c(C)c(C)cc(C)c3C)cc2s1,0.8,15,11,0.8,0.9
Cc1c(Cl)cccc1NC(=S)NCCC(c1ccccc1)c1ccccc1,1.1,78*,43,1.1,1.1
CN1CCN(S(=O)(=O)c2ccc(Sc3nc4ccccc4[nH]3)c3nsnc23)CC1,0.9,-4,100*,1,1.1
CNC(=O)c1ccc(N(Cc2ccccc2C)S(C)(=O)=O)cc1,1.1,1,-6,1.2,1.1
COc1ccc2c(c1)C(C)=CC(C)(C)N2S(=O)(=O)c1ccc(Br)cc1,0.9,47,95*,0.9,0.9
COc1cccc(/C=N/Nc2nccnc2Cl)c1O,0.6,26,100*,0.9,1.3
Cc1cc(/C=C(\C#N)C(=O)Nc2ccc(Cl)cc2)c(C)n1-c1ccc(N2CCOCC2)c([N+](=O)[O-])c1,0.9,39,100*,1,1
Cc1cccc2cc(CN(Cc3cccnc3)C(=O)c3cccs3)c3nnnn3c12,·,-17,-3,·,·
CC(C)(C)CC(C)(C)NC(=O)CSCC(=O)Nc1ccc2ccccc2c1,0.8,68*,16,0.9,0.9
O=C(Cc1ccccc1)Nc1ccc(N2CCN(Cc3ccccc3F)CC2)cc1,1.1,2,-3,1.1,1.1
CCOc1cccc(OCCOCCN(C)C)c1,0.9,1,-5,0.9,1.1
COc1cc(OC)c(NC(=S)NCc2ccc(F)cc2)cc1Cl,0.8,13,12,0.8,0.7
Fc1ccc(C2=Nn3c(nnc3-c3n[nH]c4c3CCC4)SC2)cc1,0.8,11,51*,0.9,0.9
CN(C)S(=O)(=O)c1ccc(C(=O)Nc2cc(S(=O)(=O)Nc3ccccc3Cl)ccc2N2CCCCC2)cc1,0.8,-9,37,1,0.9
Oc1ccc(N2CCN(C(=S)NCCc3ccccc3)CC2)cc1,0.7,8,98*,0.8,0.6
CC1(C)CC(NC(=O)c2sc3cc(Cl)ccc3c2Cl)CC(C)(C)N1,1,16,101*,0.9,0.9
CC1CCCCN1C(=O)/C=C/c1ccccc1[N+](=O)[O-] (centres undefined),1,-8,20,0.9,0.8
SMILES,Diaphorase act,WT yeast gro inh,Lmaj promast,PMI act,PMI act satM6P
Cc1cc(C)c(S(=O)(=O)NCC(=O)NCc2ccco2)c(C)c1,0.9,-14,3,0.9,0.9
O=C(/C=C/c1ccc(Cl)cc1Cl)NCCSc1ccccc1,0.8,64*,-4,0.8,0.8
Nc1c(C(=O)Nc2nc3ccccc3s2)sc2nc(-c3cccs3)ccc12,1,8,1,0.9,0.9
Cc1nn(C)c(C)c1S(=O)(=O)N1CCCC(C(=O)N2CCN(c3ccc(Cl)cc3)CC2)C1 (centres undefined),0.9,11,6,0.9,1
COCCn1c(N)c(C(=O)NCC2CCCO2)c2nc3ccccc3nc21 (centres undefined),0.7,-5,16,0.5,0.3
O=C(NCC1CCCO1)C(c1cccs1)N(C(=O)c1ccc(-c2ccccc2)[nH]1)C1CCCC1 (centres undefined),0.8,27,92*,0.8,0.9
O=C(Nc1cccc([N+](=O)[O-])c1)c1ccc(N2CCCC2=O)cc1,1,-18,-4,1,1
O=c1c2ccccc2c(C=Nc2cccc(S(=O)(=O)NCc3ccco3)c2)c(O)n1-c1ccc(Cl)cn1,0.7,-11,51*,0.8,0.9
O=C(NCc1nc2ccccc2[nH]1)C1=C[C@@H](c2ccccc2)C[C@@H](OCc2ccc(CO)cc2)O1,0.7,9,85*,0.8,0.8
O=C(C1=C[C@H](c2ccc3c(c2)OCO3)C[C@H](OCCCCO)O1)N1CCN(Cc2ccc3c(c2)OCO3)CC1,0.9,2,51*,0.9,0.9
CC(C)CC(=O)/C(=C\c1ccc(Cl)cc1Cl)n1cncn1,0.8,67,100*,0.9,0.9
Cn1c(SCC(=O)N2CCc3ccccc3C2)nnc1-c1cccs1,0.9,0,78*,1,1
O=C(NCc1nc2ccccc2[nH]1)C1=C[C@H](C2CCCCC2)C[C@H](OCc2ccc(CO)cc2)O1,0.7,17,36,0.8,0.9
CC(C)OCCCN1CN(S(=O)(=O)c2cccc(Cl)c2)c2nc3ccccc3nc21,0.9,33,44,1.2,1.4
O=C(Nc1ccc(Cl)cc1)N1CCC(c2nc(-c3cccs3)no2)CC1,1,49,-1,0.9,1
COc1ccc(S(=O)(=O)N2CCN(C)CC2)cc1Br,0.9,3,0,1,1
COc1ccc(C(=O)NC2(C(F)(F)F)NC(=O)N(CCCc3ccccc3)C2=O)cc1OC (centres undefined),0.8,2,1,1,1
O=C1/C(=C/c2ccccc2)Nc2ccccc21,1,0,2,1.5,1.8
Cc1cc(Br)c(S(=O)(=O)NCCN2CCOCC2)cc1C,0.9,-3,1,1,1.1
N#CC1=C(N)Nc2ncnn2C1c1ccccc1 (centres undefined),0.9,-12,57*,1,0.9
Cc1[nH]c2c(C)cccc2c1CCNS(=O)(=O)c1cccc([N+](=O)[O-])c1,0.9,5,28,0.9,1
COC(=O)c1ccc(-c2nc3ccccc3[nH]2)cc1,0.8,47,39,1,0.9
COc1ccc2cc(C(=O)C3CCCN(Cc4cccc(C)n4)C3)ccc2c1 (centres undefined),0.9,21,86*,0.9,1
O=C(Cc1ccc([N+](=O)[O-])cc1)N1CCCCCC1,1.1,-8,-7,1.1,1.1
COc1cc(CNCc2ccccn2)ccc1OCc1ccc(Cl)cc1,1.1,6,96*,1.1,1.1
CCN(CC)CCN1C2=C(C(=O)CC(C)(C)C2)C(c2cccc(F)c2)C2=C1CC(C)(C)CC2=O,0.9,-20,22,1.1,1.1
Cn1ccc(C(=O)Oc2ccc(C(=O)Nc3ccc(F)cc3F)cc2)n1,1.2,-5,-7,1.1,1.1
